# From ChEMBL document CHEMBL4118253, “Expedient synthesis and biological evaluation of alkenyl acyclic nucleoside phosphonate prodrugs” (Bioorg Med Chem, 2018)
# Experiments:
# [1] = tested on: Human alphaherpesvirus 1; test: Antiviral activity against Herpes simplex virus 1 KOS infected in HEL cells assessed as inhibition of virus-induced cytopathicity; format: functional, organism-based; settings: Human alphaherpesvirus 1, KOS
# [2] = tested on: Human alphaherpesvirus 2; test: Antiviral activity against Herpes simplex virus 2 G infected in HEL cells assessed as inhibition of virus-induced cytopathicity; format: functional, organism-based; settings: Human alphaherpesvirus 2, strain G
# [3] = tested on: Human alphaherpesvirus 1; test: Antiviral activity against acyclovir-resistant thymidine kinase deficient Herpes simplex virus 1 KOS infected in HEL cells assessed as inhibition of virus-induced cytopathicity; format: functional, organism-based; settings: Human alphaherpesvirus 1, KOS
# [4] = tested on: Vaccinia virus; test: Antiviral activity against Vaccinia virus infected in HEL cells assessed as inhibition of virus-induced cytopathicity; format: functional, organism-based; settings: Orthopoxvirus vaccinia
# [5] = tested on: Human adenovirus 2; test: Antiviral activity against Adenovirus 2 infected in HEL cells assessed as inhibition of virus-induced cytopathicity; format: functional, organism-based; settings: Human mastadenovirus C
# [6] = tested on: Human coronavirus 229E; test: Antiviral activity against Human coronavirus 229E infected in HEL cells assessed as inhibition of virus-induced cytopathicity; format: functional, organism-based
# [7] = tested on: Human respirovirus 3; test: Antiviral activity against Parainfluenza virus 3 infected in human HeLa cells assessed as inhibition of virus-induced cytopathicity; format: functional, organism-based; settings: Human respirovirus 3, HeLa
# [8] = tested on: Mammalian orthoreovirus 1; test: Antiviral activity against Reovirus-1 infected in human HeLa cells assessed as inhibition of virus-induced cytopathicity; format: functional, organism-based; settings: Mammalian orthoreovirus 1, HeLa
# [9] = tested on: Vesicular stomatitis virus; test: Antiviral activity against Vesicular stomatitis virus infected in human HeLa cells assessed as inhibition of virus-induced cytopathicity; format: functional, organism-based
# [10] = tested on: Respiratory syncytial virus; test: Antiviral activity against Respiratory syncytial virus infected in human HeLa cells assessed as inhibition of virus-induced cytopathicity; format: functional, organism-based
# [11] = tested on: Influenza A virus; test: Antiviral activity against Influenza A virus H1N1 infected in MDCK cells assessed as inhibition of virus-induced cytopathicity by MTS assay; format: functional, organism-based
# [12] = tested on: Influenza A virus H3N2; test: Antiviral activity against Influenza A virus H3N2 infected in MDCK cells assessed as inhibition of virus-induced cytopathicity by MTS assay; format: functional, organism-based
# [13] = tested on: Influenza B virus; test: Antiviral activity against Influenza B virus infected in MDCK cells assessed as inhibition of virus-induced cytopathicity by MTS assay; format: functional, organism-based
# [14] = tested on: Human alphaherpesvirus 3; test: Antiviral activity against thymidine kinase expressing Varicella-Zoster virus infected in HEL cells assessed as reduction in virus plaque formation; format: functional, organism-based; settings: Human alphaherpesvirus 3, HEL
# [15] = tested on: Human alphaherpesvirus 3; test: Antiviral activity against thymidine kinase deficient Varicella-Zoster virus infected in HEL cells assessed as reduction in virus plaque formation; format: functional, organism-based; settings: Human alphaherpesvirus 3, HEL
# [16] = tested on: Human betaherpesvirus 5; test: Antiviral activity against Human cytomegalovirus AD169 infected in HEL cells assessed as inhibition of virus-induced cytopathicity; format: functional, organism-based; settings: Human betaherpesvirus 5, AD169, HEL
# [17] = tested on: Human betaherpesvirus 5; test: Antiviral activity against Human cytomegalovirus Davis infected in HEL cells assessed as inhibition of virus-induced cytopathicity; format: functional, organism-based; settings: Human betaherpesvirus 5, Davis
# [18] = Cytotoxicity against HEL cells assessed as alteration of cell morphology by microscopic analysis; format: cell-based; settings: human
# Summary of the method: (§1)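 The value is the minimal cytotoxic concentration (MCC), the lowest concentration that causes a microscopically visible change in cell morphology. It was read in the same HEL or Vero cell cultures used for the antiviral tests.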
# [19] = tested on: Sindbis virus; test: Antiviral activity against Sindbis Virus infected in African green monkey Vero cells assessed as inhibition of virus-induced cytopathicity; format: functional, organism-based
# [20] = tested on: Coxsackievirus B4; test: Antiviral activity against Coxsackie virus B4 infected in African green monkey Vero cells assessed as inhibition of virus-induced cytopathicity; format: functional, organism-based; settings: Enterovirus B
# [21] = tested on: Punta Toro virus; test: Antiviral activity against Punta Toro virus infected in African green monkey Vero cells assessed as inhibition of virus-induced cytopathicity; format: functional, organism-based
# [22] = tested on: Yellow fever virus; test: Antiviral activity against Yellow fever virus infected in African green monkey Vero cells assessed as inhibition of virus-induced cytopathicity; format: functional, organism-based
# [23] = Cytotoxicity against African green monkey Vero cells assessed as alteration of cell morphology by microscopic analysis; format: cell-based; settings: chlorocebus sabaeus; summary of the method: as §1
# [24] = Cytotoxicity against human HeLa cells assessed as alteration of cell morphology by microscopic analysis; format: cell-based
# [25] = Cytotoxicity against MDCK cells assessed as alteration of cell morphology by microscopic analysis; format: cell-based, Canis lupus familiaris; settings: dog
# [26] = tested on: Influenza A virus; test: Antiviral activity against Influenza A virus H1N1 infected in MDCK cells assessed as inhibition of virus-induced visual cytopathicity; format: functional, organism-based
# [27] = tested on: Influenza A virus H3N2; test: Antiviral activity against Influenza A virus H3N2 infected in MDCK cells assessed as inhibition of virus-induced visual cytopathicity; format: functional, organism-based
# [28] = tested on: Influenza B virus; test: Antiviral activity against Influenza B virus infected in MDCK cells assessed as inhibition of virus-induced visual cytopathicity; format: functional, organism-based
SMILES,EC50 [1],EC50 [2],EC50 [3],EC50 [4],EC50 [5],EC50 [6],EC50 [7],EC50 [8],EC50 [9],EC50 [10],EC50 [11],EC50 [12],EC50 [13],EC50 [14],EC50 [15],EC50 [17],MCC [18],EC50 [19],EC50 [20],EC50 [21],further results
C/C(=C\CP(=O)(N[C@@H](C)C(=O)OCc1ccccc1)Oc1cccc2c1CCCC2)Cn1cc(C)c(=O)[nH]c1=O (stereo partly drawn),> 100 µM,> 100 µM,> 100 µM,> 100 µM,> 100 µM,> 100 µM,> 100 µM,> 100 µM,> 100 µM,> 100 µM,> 100 µM,> 100 µM,> 100 µM,50.2 µM,47.2 µM,> 100 µM,> 100 µM,> 100 µM,> 100 µM,> 100 µM,EC50 [16]: > 100 µM; EC50 [22]: > 100 µM; MCC [23]: ≥ 100 µM; MCC [24]: ≥ 100 µM; MCC [25]: > 100 µM; EC50 [26]: > 100 µM; EC50 [27]: > 100 µM; EC50 [28]: > 100 µM
C/C(=C\CP(=O)(N[C@@H](C)C(=O)OC(C)C)Oc1ccccc1)Cn1cc(C)c(=O)[nH]c1=O (stereo partly drawn),> 100 µM,> 100 µM,> 100 µM,> 100 µM,> 100 µM,> 100 µM,> 100 µM,> 100 µM,> 100 µM,> 100 µM,> 100 µM,> 100 µM,> 100 µM,76.5 µM,> 100 µM,> 100 µM,> 100 µM,> 100 µM,> 100 µM,> 100 µM,EC50 [16]: > 100 µM; EC50 [22]: > 100 µM; MCC [23]: ≥ 20 µM; MCC [24]: ≥ 20 µM; MCC [25]: > 100 µM; EC50 [26]: > 100 µM; EC50 [27]: > 100 µM; EC50 [28]: > 100 µM
C/C(=C/CP(=O)(N[C@@H](C)C(=O)OCc1ccccc1)Oc1cccc2c1CCCC2)Cn1cc(C)c(=O)[nH]c1=O (stereo partly drawn),> 100 µM,> 100 µM,> 100 µM,> 100 µM,> 100 µM,> 100 µM,> 100 µM,> 100 µM,> 100 µM,> 100 µM,> 100 µM,> 100 µM,> 100 µM,17 µM,65.1 µM,76.5 µM,> 100 µM,> 100 µM,> 100 µM,> 100 µM,EC50 [22]: > 100 µM; MCC [23]: ≥ 20 µM; MCC [24]: ≥ 20 µM; MCC [25]: > 100 µM; EC50 [26]: > 100 µM; EC50 [27]: > 100 µM; EC50 [28]: > 100 µM
Nc1nc2c(ncn2COCCO)c(=O)[nH]1 [ACYCLOVIR],,,126 µM,> 250 µM,,,,,,,,,,,,,250 to 440 µM,,,,
Cc1cn([C@H]2C[C@H](F)[C@@H](CO)O2)c(=O)[nH]c1=O [ALOVUDINE],,,,,1.2 µM,,,,,,,,,,,,> 250 µM,,,,
